Converted amounts (≈) assume the structure as drawn.
How the values were obtained:
Mus musculus [1] = assay: At 50 mg/kg dose CDF1 mice were injected ip on (1,5,9) days after tumor transplantation to evaluate mean survival time; assay type: functional; details: route intraperitoneal
Outline: (§1)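 CDF1 mice were inoculated ip with 10^6 murine leukemia cells on day 0. Drug was given ip starting 24 h later, on the day schedule listed in each line. Mice were checked daily for toxicity and survival, and day of death was recorded over a 60-day study. The result is reported as mean survival time of treated mice divided by that of controls, ×100.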

L1210 = assay: The compound was tested for its antitumor activity against L1210 cells; assay type: functional; details: Mus musculus, read-out: ID50 (the source's name)
Mus musculus [2] = assay: At 25 mg/kg dose CDF1 mice were injected ip on (1,5,9) days after tumor transplantation to evaluate mean survival time; assay type: functional; details: route intraperitoneal; outline: as §1
Homo sapiens [3] = organism: Homo sapiens; assay: Inhibition of cellular growth was evaluated in vitro against human colon carcinoma subline resistant to DOXO (LOVO/DOXO).; assay type: functional, organism-based
Outline: (§2)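 LOVO and LOVO/DOXO cells were grown at 37 °C under 5% CO2 in Ham's F12 with 20% fetal calf serum. They were plated at 2.5 × 10³ cells/dish and exposed continuously to drug for 144 h. Growth inhibition was read by MTT assay, and the ID50 (drug concentration giving 50% inhibition of growth versus control) was derived.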

Homo sapiens [4] = organism: Homo sapiens; assay: Inhibition of cellular growth was evaluated in vitro against human colon carcinoma LOVO.; assay type: functional, organism-based; outline: as §2
Mus musculus [5] = assay: At 12.5 mg/kg dose CDF1 mice were injected ip on (1,5,9) days after tumor transplantation to evaluate mean survival time; assay type: functional; details: route intraperitoneal; outline: as §1
Mus musculus [6] = assay: At 6.25 mg/kg dose CDF1 mice were injected ip on (1,5,9) days after tumor transplantation to evaluate mean survival time; assay type: functional; details: route intraperitoneal; outline: as §1
Homo sapiens [7] = organism: Homo sapiens; assay: Inhibition of cellular growth was evaluated in vitro against human colon carcinoma LOVO; assay type: functional; outline: as §2
Mus musculus [8] = assay: At 50 mg/kg dose CDF1 mice were injected ip on (1,5) days after tumor transplantation to evaluate mean survival time; assay type: functional; details: route intraperitoneal; outline: as §1
Mus musculus [9] = assay: At 25 mg/kg dose CDF1 mice were injected ip on (1,5) days after tumor transplantation to evaluate mean survival time; assay type: functional; details: route intraperitoneal; outline: as §1
Mus musculus [10] = assay: At 50 mg/kg dose CDF1 mice were injected ip on 1 day after tumor transplantation to evaluate mean survival time; assay type: functional; details: route intraperitoneal; outline: as §1
Mus musculus [11] = assay: At 25 mg/kg dose CDF1 mice were injected ip on (1) days after tumor transplantation to evaluate mean survival time; assay type: functional; details: route intraperitoneal; outline: as §1
Mus musculus [12] = assay: At 12.5 mg/kg dose CDF1 mice were injected ip on (1) days after tumor transplantation to evaluate mean survival time; assay type: functional; details: route intraperitoneal; outline: as §1
Mus musculus [13] = assay: At 5 mg/kg dose CDF1 mice were injected ip on (1,5) days after tumor transplantation to evaluate mean survival time; assay type: functional; details: route intraperitoneal; outline: as §1

## CN(C)CCNc1ccc(NCCNCCO)c2c1C(=O)c1ccccc1C2=O
Mus musculus [1]
  T/C: 145%
L1210
  IC50: 0.0038 µg/mL (≈ 0.00958 µM)
Mus musculus [2]
  T/C: 148%

## COc1cccc2c1C(=O)c1c(O)c3c(c(O)c1C2=O)C[C@@](O)(C(=O)CO)C[C@@H]3O[C@H]1C[C@H](N)[C@H](O)[C@H](C)O1 [DOXORUBICIN]
Homo sapiens [3]
  IC50: 3.84 µg/mL (≈ 7.07 µM)
Homo sapiens [4]
  IC50: 0.0247 µg/mL (≈ 0.0454 µM)

## O=C1c2ccccc2C(=O)c2c(NCCNCCO)ccc(NCCNCCO)c21 [AMETANTRONE]
Homo sapiens [3]
  IC50: 44.8 µg/mL (≈ 109 µM)
Mus musculus [1]
  T/C: 146%
Homo sapiens [4]
  IC50: 0.283 µg/mL (≈ 0.685 µM)
L1210
  IC50: 0.01 µg/mL (≈ 0.0242 µM)
Mus musculus [2]
  T/C: 252%
Mus musculus [5]
  T/C: 177%

## CN(C)CCNc1ccc(NCCNCCO)c2c1C(=O)c1c(O)ccc(O)c1C2=O
Homo sapiens [3]
  IC50: 0.024 µg/mL (≈ 0.056 µM)
Mus musculus [6]
  T/C: 188%
L1210
  IC50: 0.00017 µg/mL (≈ 0.000397 µM)
Homo sapiens [7]
  IC50: 1 ng/mL (≈ 0.00233 µM)
Mus musculus [2]
  T/C: 244%
Mus musculus [5]
  T/C: 187%

## CN(C)CCNc1ccc(NCCCCN)c2c1C(=O)c1ccccc1C2=O
Mus musculus [8]
  T/C: 64%
L1210
  IC50: 0.0045 µg/mL (≈ 0.0118 µM)
Mus musculus [9]
  T/C: 111%
Mus musculus [5]
  T/C: 113%

## O=C1c2c(O)ccc(O)c2C(=O)c2c(NCCNCCO)ccc(NCCNCCO)c21 [MITOXANTRONE]
Homo sapiens [3]
  IC50: 0.274 µg/mL (≈ 0.616 µM)
Homo sapiens [4]
  IC50: 0.0055 µg/mL (≈ 0.0124 µM)

## CN(C)CCNc1ccc(N(C)CCN(C)C)c2c1C(=O)c1ccccc1C2=O
Mus musculus [1]
  T/C: 127%
L1210
  IC50: 0.5 µg/mL (≈ 1.27 µM)
Mus musculus [9]
  T/C: 108%

## O=C1c2ccccc2C(=O)c2c(NC3CC3)ccc(NC3CC3)c21
Mus musculus [6]
  T/C: 100%
L1210
  IC50: > 10 µg/mL
Mus musculus [2]
  T/C: 107%
Mus musculus [5]
  T/C: 112%

## CN(C)CCN(C)c1ccc(N(C)CCN(C)C)c2c1C(=O)c1ccccc1C2=O
Mus musculus [10]
  T/C: 95%
L1210
  IC50: 4.6 µg/mL (≈ 11.3 µM)
Mus musculus [11]
  T/C: 100%
Mus musculus [12]
  T/C: 103%

## NCCCCNc1ccc(NCCNCCO)c2c1C(=O)c1c(O)ccc(O)c1C2=O
Mus musculus [13]
  T/C: 138%
L1210
  IC50: 0.0007 µg/mL (≈ 0.00163 µM)

## CN(C)CCNc1ccc(NCCN)c2c1C(=O)c1ccccc1C2=O
Mus musculus [1]
  T/C: 180%
L1210
  IC50: 0.03 µg/mL (≈ 0.0851 µM)
Mus musculus [2]
  T/C: 150%
Mus musculus [5]
  T/C: 129%

— ChEMBL document CHEMBL1125604, “Synthesis and antitumor evaluations of symmetrically and unsymmetrically substituted 1,4-bis[(aminoalkyl)amino]anthracene-9,10-diones and 1,4-bis[(aminoalkyl)amino]-5,8-dihydroxyanthracene-9,10-diones” (J Med Chem, 1991)
